Screening data (PubChem)
PMI act hi M6P: activators of human phosphomannose isomerase at near-saturating mannose 6-phosphate; 190,000 tested, 0.34% active; activation factor at 20 µM; P34949; AID 1216; coupled PMI enzyme assay, resazurin fluorescence, 20 min; active compounds read high; 1 = untreated enzyme, 0 = substrate-free blank;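 active = activation factor of 2 or more at 20 µM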
Target sequence (P34949 whole entry, looked up): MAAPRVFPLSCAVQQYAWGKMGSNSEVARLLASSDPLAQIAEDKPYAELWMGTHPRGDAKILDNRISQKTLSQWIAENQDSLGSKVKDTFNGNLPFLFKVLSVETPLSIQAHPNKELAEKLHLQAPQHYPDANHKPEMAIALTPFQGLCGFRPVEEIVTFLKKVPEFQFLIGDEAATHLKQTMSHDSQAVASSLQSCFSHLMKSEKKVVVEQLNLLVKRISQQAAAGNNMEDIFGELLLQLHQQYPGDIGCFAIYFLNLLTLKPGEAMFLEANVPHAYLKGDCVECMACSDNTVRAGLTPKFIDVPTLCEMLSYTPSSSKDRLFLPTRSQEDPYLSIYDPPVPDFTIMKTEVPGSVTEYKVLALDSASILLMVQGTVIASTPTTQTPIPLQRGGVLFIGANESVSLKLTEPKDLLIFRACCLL
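Test system: Human PMI in coupled enzyme assay | Input: 15 ng/mL PMI | Medium: HEPES-buffered pH 7.4 with magnesium and detergent | Compound: One concentration, 20 µM, in 1% DMSO | Incubation: Enzyme reaction with compound 20 min at room temperature | Detection: Diaphorase-driven resazurin-to-resorufin fluorescence, excitation 544, emission 590 nm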
L major viab: reduces viability of Leishmania major promastigotes | resazurin fluorescence viability | inhibition, % at 10 µM | 200,000 tested, 9% active; in the data active = inhibition above about 50%;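 also: promastigotes grown with compound for 44 hours at 28 °C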
HCT116 PTEN-null: suppresses growth of cells with PTEN deletion; HCT116 PTEN-null viability, CellTiter-Glo, 60 h; active compounds read low; viability, % at 10 µM; 140,000 tested, 1.2% active;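 active = viability at or below a set limit, 4 SD under the median of all tested compounds, cut at about 3.7% in these data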;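 also: PTEN knockout HCT116 line with beta catenin targeted HCT116 as companion control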
PMI act: activators of human phosphomannose isomerase. P34949. purified human PMI, coupled resazurin fluorescence, 20 min; active compounds read high; 1 = vehicle control, 0 substrate-free wells. activation factor at 20 µM. 190,000 tested, 0.005% active. AID 1214;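 active = activation factor of 2 or more at 20 µM, relative to plate controls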
HCT116 bCat-KO: beta-catenin-lacking colon tumor cell growth suppression; viability, % at 10 µM; HCT116 beta-catenin knockout viability, CellTiter-Glo, 60 h; active compounds read low; 140,000 tested, 1.5% active;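 active = viability at or under a set limit, the compound median less 4 SD, cut at about 6% in these data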;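 also: 0% = Hyamine 1622 control at 20 µM and 100% = untreated cell control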
Numbers without * were called inactive; · = no result shown. A selection: hits, their analogues and other compounds. The true share with any hit is near 9.6%.

SMILES	PMI act hi M6P	L major viab	HCT116 PTEN-null	PMI act	HCT116 bCat-KO
COc1ccc(C(=O)/C=C/c2ccccc2C(F)(F)F)cc1	0.9	54*	14	0.9	13
O=C(N/N=C/c1ccc([N+](=O)[O-])cc1)c1ccc(COc2ccccc2-c2ccccc2)cc1	0.8	90*	·	0.9	·
O=C(/C=C/c1ccccc1)c1ccc2c(c1)OCCCCO2	0.9	44	5	0.9	3.5*
COc1ccccc1CN(Cc1cc2cc(C)ccc2[nH]c1=O)Cc1nnnn1Cc1ccco1	0.9	61*	63	0.9	61
Cc1onc(-c2c(F)cccc2Cl)c1C(=O)OCC(=O)c1c(N)n(C)c(=O)n(C)c1=O	1	76*	·	1	·
CCC1(C)CC(CC(=O)O)(c2ccccc2OC)CCO1 (stereo unspecified)	1	-3	100	1.1	104
O=C(C1CC(=O)N(C2CCCC2)C1)N1CCC(Cc2ccccc2)CC1 (stereo unspecified)	1	70*	74	1.1	81
CCCC(C)C(=O)Nc1nc(C)c(-c2csc(Nc3ccccc3OC)n2)s1 (stereo unspecified)	0.8	96*	79	0.8	77
OCC1(Cc2ccccc2C(F)(F)F)CCN(Cc2ccc3c(c2)CCO3)CC1	1	90*	·	0.9	·
C#CC(=O)N(c1ccc(OC)c(OC)c1)C(C(=O)NC1CCCC1)c1cccs1 (stereo unspecified)	0.9	100*	1.7*	0.9	1.3*
CC1=C(C(=O)Nc2ccccc2)C(c2ccc(C)cc2)N=C(Nc2nc3ccccc3o2)N1 (stereo unspecified)	1.1	2	3.6*	1.1	7
CC1(C)CC(=O)c2sc(NS(=O)(=O)c3ccc(F)cc3)nc2C1	1.1	-9	·	1.1	·
CCOC(=O)c1ccc(S(=O)(=O)N2CCN(C(C)=O)CC2)cc1	1	-3	·	1	·
O=C(CSc1cn(Cc2ccccc2)c2ccccc12)NCc1ccc(F)cc1	0.9	-6	98	0.9	89
Oc1ccc(/C=N/Nc2cc(N3CCCC3)nc(N3CCCC3)n2)cc1O	0.4	99*	48	0.4	48
Cc1ccc(N(CC(=O)NCCSc2ccccn2)S(C)(=O)=O)cc1	0.9	0	·	1	·
O=c1c2c(-c3ccc(Cl)cc3)csc2ncn1/N=C/c1cccc([N+](=O)[O-])c1O	1.2	9	·	1.2	·
CC(C)c1ccc(CNC(=O)C(=O)NCCCn2ccnc2)cc1	0.9	-3	·	1	·
CC1Cc2ccccc2N1CC(=O)NC(=O)NC(C)(C)C (stereo unspecified)	1	2	·	1	·
Cc1ccc(CN2C(=O)CNC2=S)cc1	1.1	-6	·	1.1	·
COc1cc(NS(=O)(=O)c2ccc3c(c2)n(C)c(=O)n3C)cc(OC)c1	1	33	97	1	94
Cc1ccccc1NC(=O)c1ccc([N+](=O)[O-])o1	0.9	69*	·	0.9	·
COc1ccc(-c2cc(-c3nnc(COC(=O)c4ccc(O)cc4)o3)c3ccccc3n2)cc1OC	0.8	59*	·	0.8	·
COc1cccc(/C=N/NC(=O)C(C)n2nc(C)c([N+](=O)[O-])c2C)c1O (stereo unspecified)	1.2	94*	94	1	101
CC1(c2ccccc2)NC(=O)N(CC(=O)Nc2ccc3c(c2)OCO3)C1=O (stereo unspecified)	1	22	90	1	79
SMILES	PMI act hi M6P	L major viab	HCT116 PTEN-null	PMI act	HCT116 bCat-KO
O=C(O)c1nn(CC(=O)N(C2CCCCC2)C2CCCCC2)c(=O)c2ccccc12	1	-2	·	1	·
O=C(Nc1ncn[nH]1)c1ccc(Cl)c(S(=O)(=O)Nc2ccc(Cl)cc2)c1	2.1*	40	97	1.6	90
COc1ccc(Cn2nnnc2CN(Cc2cc3ccc(C)cc3[nH]c2=O)C2CCCC2)cc1	0.9	82*	82	0.9	84
Cc1ccc(NC(=O)c2ccc(C(C)(C)C)cc2)cc1[N+](=O)[O-]	1.1	40	84	1	86
O=C(CNC(=O)c1cccc(F)c1)N/N=C/C=C/c1ccccc1	1	2	·	1	·
COCCNC(=O)CCn1c(=O)oc2ccccc21	1	70*	92	1.1	92
O=c1c2nnn(Cc3ccccc3)c2ncn1C/C=C/c1ccccc1	0.9	-11	80	1	85
COc1ccc(-c2cc(-c3ccc(OC)cc3)nc(-c3ccc4c(c3)NC(=O)CO4)c2)cc1	1	1	2.4*	1	2.7*
Cn1c(SCC(=O)N2CCOCC2)nc(O)cc1=O	0.9	-2	91	0.9	86
Fc1ccccc1CNCCC(Cc1ccccc1)c1ccc2c(c1)OCO2 (stereo unspecified)	1	66*	44	1	44
COc1ccc(CNC(=O)CN(c2ccccc2)S(=O)(=O)c2ccccc2[N+](=O)[O-])cc1	1.1	0	·	0.9	·
O=C1C=C(Nc2ccccc2)C(=O)c2ccccc21	0.4	100*	·	0.9	·
Cc1ccc(NC(=O)CNC(=O)c2cccs2)cc1S(=O)(=O)Nc1ccc(Cl)cc1	0.9	57*	89	0.9	87
O=c1c2ccccc2nc(SCc2ccncc2)n1CC1CCCO1 (stereo unspecified)	1	6	·	1	·
OCCNc1nc(N2CCN(Cc3ccccc3)CC2)nc2ccccc12	1.1	2	65	1	59
C=C(C)C1CC=C(CN2CCC(C(=O)OCC)CC2)CC1 (stereo unspecified)	1	95*	87	1	92
c1cncc(-c2nc(NCC3COc4ccccc4O3)c3ccccc3n2)c1 (stereo unspecified)	1	77*	26	0.9	39
Cc1cc(N2C3CCC2CC(O)(c2ccc(F)cc2)C3)nc(-c2ccccc2)n1 (stereo unspecified)	0.8	58*	60	0.8	58
CC(/C=N/Nc1nnc(C)c(=O)[nH]1)=C\c1ccccc1	0.9	5	88	0.8	87
COC(=O)C(CCSC)NC(=O)C12CC3CC(CC(C3)C1)C2 (stereo unspecified)	1	95*	103	1.1	94
Cc1ccc(CN2CCSc3ccc(C(=O)NC4CCN(Cc5ccccc5)CC4)cc32)cc1	1	90*	·	0.9	·
Cc1ccc(-c2cc(C(=O)Nc3ccc4c(c3)OCCO4)c3ccccc3n2)cc1	1	35	90	0.9	84
CCOc1ccc(-c2nnn(CC(=O)NCCc3c[nH]c4ccccc34)n2)cc1	0.9	94*	111	0.9	100
COCc1cc(C)nc(OCC(=O)N/N=C/c2ccc(-c3cc([N+](=O)[O-])ccc3C)o2)c1C#N	0.9	-5	91	0.9	96
CN(CC(O)COc1ccccc1F)C1CCCCC1 (stereo unspecified)	1	9	·	1	·
O=C(Cc1cccs1)NCCSc1c(-c2ccc(Cl)cc2)[nH]c2ccccc12	0.9	29	12	1	4.7*
O=C(Nc1nc(-c2ccccn2)cs1)C12CC3CC(CC(O)(C3)C1)C2	0.9	33	·	1	·
CSc1cccc(NC(=O)C2CCN(C(=O)c3ccccc3C)CC2)c1	1	-1	91	1	83
CSCCC(NS(=O)(=O)/C=C/c1ccccc1)C(=O)O (stereo unspecified)	1.1	-2	·	1	·
CCC(C)(C)NC(=O)C(OC(=O)c1ccco1)c1ccccc1OC (stereo unspecified)	1	-2	102	0.9	101
